Laboratory results as given in ChEMBL document CHEMBL5154633 (J Med Chem, 2022).
Active and inactive are the calls of the source. The rule behind the calls is not given here.

What was measured:
SARS-CoV-2 [1] = experiment: Antiviral activity against SARS-COV 2 infected in human Calu-3 cells assessed as inhibition of viral replication after 48 hrs by qRT-PCR analysis; type: functional, organism-based; conditions: Severe acute respiratory syndrome coronavirus 2, Calu-3, 48 h
Murine hepatitis virus [2] = experiment: Antiviral activity against MHV-A59 infected in BALB/c mouse assessed as improvement in survival at 100 mg/kg, ig administered at 0.5 hrs post infection followed by 50 mg/kg administered daily measured upto 14 days; type: functional; conditions: time <= 14 day
Outline: (§1)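 Male SPF BALB/c mice, 3–4 weeks old, were inoculated intranasally with 30 μL MHV-A59 in PBS (TCID50 10^-7.125/100 μL). They received 100 mg/kg IG or IP at 0.5 hpi, then 50 mg/kg once daily for the next 4 d. Untreated infected controls received PBS. Survival was followed for 14 d, N = 8 per group.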

[3] = Toxicity in BALB/c mouse infected with MHV-A59 assessed as change in body weight at 100 mg/kg, ig administered at 0.5 hrs post infection followed by 50 mg/kg administered daily measured upto 14 days; type: organism-based; conditions: in vivo, po, 336 h, time < 14 day
Outline: (§2)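 MHV-A59-infected male BALB/c mice (3–4 weeks) were dosed 100 mg/kg IG or IP at 0.5 hpi, then 50 mg/kg daily for 4 d. Uninfected drug-treated and PBS-only groups served as controls. Body weight was recorded daily for 14 d, N = 8 per group.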

SARS-CoV-2 [4] = experiment: Antiviral activity against SARS-COV 2 infected in African green monkey Vero E6 cells assessed as inhibition of viral replication after 48 hrs by qRT-PCR analysis; type: functional, organism-based; conditions: Severe acute respiratory syndrome coronavirus 2, Vero C1008, 48 h
Vero C1008 = experiment: Cytotoxicity against African green monkey Vero cells assessed as reduction in cell viability upto 50 uM measured for 48 hrs by CCK8 assay; type: toxicity, cell-based; conditions: chlorocebus sabaeus, vero c1008, 48 h
Outline: (§3)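 Vero E6, Calu-3 or Caco-2 cells were seeded at 20 000/well. They were exposed to 0, 0.01, 0.1, 1, 5, 10 or 50 μM compound for 48 h, and viability was read by CCK-8.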

[5] = Oral bioavailability in Sprague-Dawley rat at 30 mg/kg measured over 48 hrs by HPLC/MS analysis; type: ADME, organism-based; conditions: in vivo
[6] = AUC(0 to t) in Sprague-Dawley rat at 30 mg/kg, iv measured over 48 hrs by HPLC/MS analysis; type: ADME, organism-based; design: dose 30 mg/kg, time 48 hrs, route iv; conditions: in vivo
Murine hepatitis virus [7] = experiment: Antiviral activity against MHV-A59 infected in BALB/c mouse assessed as reduction in viral titer in liver at 100 mg/kg, ig administered at 0.5 hrs post infection followed by 50 mg/kg administered daily measured upto 14 days by qRT-PCR analysis; type: functional; design: scale not given: the % may be the effect or the level left; conditions: time <= 14 day
Outline: (§4)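 Male BALB/c mice were infected intranasally with MHV-A59 and dosed 100 mg/kg IG or IP at 0.5 hpi, then 50 mg/kg daily. Three mice per group were killed at 3 dpi. Liver RNA was extracted and viral load quantified by qRT-PCR against PBS-treated infected controls.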

[8] = AUC in human plasma at 3 to 225 mg, iv administered as 2 hr infusion; type: ADME, organism-based; design: time 2 hrs, route iv; conditions: dose 3-225 mg
Murine hepatitis virus [9] = experiment: Antiviral activity against MHV-A59 infected in BALB/c mouse assessed as improvement in survival at 100 mg/kg, ip administered at 0.5 hrs post infection followed by 50 mg/kg administered daily measured upto 14 days; type: functional; conditions: time <= 14 day; outline: as §1
[10] = Toxicity in BALB/c mouse infected with MHV-A59 assessed as change in body weight at 100 mg/kg, ip administered at 0.5 hrs post infection followed by 50 mg/kg administered daily measured upto 14 days; type: organism-based; conditions: in vivo, 336 h, time < 14 day; outline: as §2
SARS-CoV-2 [11] = experiment: Antiviral activity against SARS-CoV-2 infected in AAV-human ACE2 transduced BALB/c mouse assessed as viral clearance in lungs at 25 mg/kg/day, ip administered 1 day prior to viral infection and measured after 2 days post infection by focus forming assay; type: functional, organism-based; conditions: Severe acute respiratory syndrome coronavirus 2, time 3.0 day
SARS-CoV-2 [12] = experiment: Antiviral activity against SARS-COV 2 infected in human Caco-2 cells assessed as inhibition of viral replication after 48 hrs by qRT-PCR analysis; type: functional, organism-based; conditions: Severe acute respiratory syndrome coronavirus 2, Caco-2, 48 h
[13] = Cmax in Sprague-Dawley rat at 30 mg/kg, iv measured over 48 hrs by HPLC/MS analysis; type: ADME, organism-based; design: dose 30 mg/kg, time 48 hrs, route iv; conditions: in vivo
[14] = Toxicity AAV-human ACE2 transduced BALB/c mouse infected with SARS-COV2 assessed as loss of body weight at 25 mg/kg/day, ip administered 1 day prior to viral infection and treated for 8 days; type: organism-based; conditions: in vivo, 192 h, time 8 day
Caco-2 = experiment: Cytotoxicity against human Caco-2 cells assessed as reduction in cell viability upto 50 uM measured for 48 hrs by CCK8 assay; type: toxicity, cell-based; conditions: caco-2, 48 h; outline: as §3
[15] = Tmax in Sprague-Dawley rat at 30 mg/kg, ig measured over 48 hrs by HPLC/MS analysis; type: ADME, organism-based; conditions: in vivo, po
Murine hepatitis virus [16] = experiment: Antiviral activity against MHV-A59 infected in BALB/c mouse assessed as reduction in viral titer in liver at 100 mg/kg, ip administered at 0.5 hrs post infection followed by 50 mg/kg administered daily measured upto 14 days by qRT-PCR analysis; type: functional; design: scale not given: the % may be the effect or the level left; conditions: time <= 14 day; outline: as §4
Calu-3 = experiment: Cytotoxicity against human Calu-3 cells assessed as reduction in cell viability upto 50 uM measured for 48 hrs by CCK8 assay; type: toxicity, cell-based; conditions: calu-3, 48 h; outline: as §3
[17] = AUC(0 to t) in Sprague-Dawley rat at 30 mg/kg, ig measured over 48 hrs by HPLC/MS analysis; type: ADME, organism-based; design: dose 30 mg/kg, time 48 hrs, route ig; conditions: in vivo, po
[18] = Tmax in Sprague-Dawley rat at 30 mg/kg, iv measured over 48 hrs by HPLC/MS analysis; type: ADME, organism-based; conditions: in vivo
[19] = Half life in human plasma at 3 to 225 mg, iv administered as 2 hr infusion; type: ADME, organism-based; conditions: dose 3-225 mg

For `N#C[C@@]1(c2ccc3c(N)ncnn23)O[C@H](CO)[C@@H](O)[C@H]1O` [GS-441524], the IC50 (SARS-CoV-2 [1]) was 3210 nM, the Activity (Murine hepatitis virus [2]) was 100% and the Activity [3] was “Toxic”. The IC50 (SARS-CoV-2 [4]) was 700 nM, the Activity (Vero C1008) was “Non-Toxic” and the bioavailability [5] was 4.84%. The AUC(0-t) at 48 h [6] was 592000 ng·h/mL, the Activity (Murine hepatitis virus [7]) was 99.9% and the AUC at 2 h [8] was 2230 ng·h/mL. The Activity (Murine hepatitis virus [9]) was 100%, the Activity [10] was “Toxic” and the Activity (SARS-CoV-2 [11]) was “Active”. For the same compound, the IC50 (SARS-CoV-2 [12]) was 3620 nM, the Cmax [13] was 164 µg/mL and the Activity [14] was “Non-Toxic”. For the same compound, the Activity (Caco-2) was “Non-Toxic”, the Tmax [15] was 56.4 min and the Activity (Murine hepatitis virus [16]) was 99.9%. The Activity (Calu-3) was “Non-Toxic”, the AUC(0-t) at 48 h [17] was 28700 ng·h/mL and the Tmax [18] was 6 min.
`CCC(CC)COC(=O)[C@H](C)N[P@](=O)(OC[C@H]1O[C@@](C#N)(c2ccc3c(N)ncnn23)[C@H](O)[C@@H]1O)Oc1ccccc1` gave an IC50 (SARS-CoV-2 [1]) of 650 nM, an IC50 (SARS-CoV-2 [4]) of 1350 nM and an AUC at 2 h [8] of 1590 ng·h/mL. It also gave an IC50 (SARS-CoV-2 [12]) of 580 nM and a half-life [19] of less than 60 min.
